Activity calls are given as the source filed them. Unless noted, no stated cut-off is given here; in the data, active means inhibition above about 30%; inactive means the rest.
How the values were obtained:
[1] = Her2 expression decrease, cell viability multiplex – SKBR3 breast tumor cells, AlphaScreen, ATP viability, primary screen (AID 461;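 active means Her2 level under about 52% in both replicate screens, with viability over 70% of control, limit read from the data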;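 on Her2 level: lower value means less Her2 protein in the cells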;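 on viability: percent of carrier control wells set as 100% viability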); settings: SKBR3 Her2 protein level, 18-24 h, measured here: SKBR3 viability, ATP luminescence, at 10 µM
[2] = molecular target: Receptor tyrosine-protein kinase erbB-2 (Homo sapiens) (UniProt P04626); experiment: as above; settings: 18-24 h, at 10 µM, stronger effect = lower value
Chain of Receptor tyrosine-protein kinase erbB-2 (Homo sapiens) (P04626 whole entry, looked up): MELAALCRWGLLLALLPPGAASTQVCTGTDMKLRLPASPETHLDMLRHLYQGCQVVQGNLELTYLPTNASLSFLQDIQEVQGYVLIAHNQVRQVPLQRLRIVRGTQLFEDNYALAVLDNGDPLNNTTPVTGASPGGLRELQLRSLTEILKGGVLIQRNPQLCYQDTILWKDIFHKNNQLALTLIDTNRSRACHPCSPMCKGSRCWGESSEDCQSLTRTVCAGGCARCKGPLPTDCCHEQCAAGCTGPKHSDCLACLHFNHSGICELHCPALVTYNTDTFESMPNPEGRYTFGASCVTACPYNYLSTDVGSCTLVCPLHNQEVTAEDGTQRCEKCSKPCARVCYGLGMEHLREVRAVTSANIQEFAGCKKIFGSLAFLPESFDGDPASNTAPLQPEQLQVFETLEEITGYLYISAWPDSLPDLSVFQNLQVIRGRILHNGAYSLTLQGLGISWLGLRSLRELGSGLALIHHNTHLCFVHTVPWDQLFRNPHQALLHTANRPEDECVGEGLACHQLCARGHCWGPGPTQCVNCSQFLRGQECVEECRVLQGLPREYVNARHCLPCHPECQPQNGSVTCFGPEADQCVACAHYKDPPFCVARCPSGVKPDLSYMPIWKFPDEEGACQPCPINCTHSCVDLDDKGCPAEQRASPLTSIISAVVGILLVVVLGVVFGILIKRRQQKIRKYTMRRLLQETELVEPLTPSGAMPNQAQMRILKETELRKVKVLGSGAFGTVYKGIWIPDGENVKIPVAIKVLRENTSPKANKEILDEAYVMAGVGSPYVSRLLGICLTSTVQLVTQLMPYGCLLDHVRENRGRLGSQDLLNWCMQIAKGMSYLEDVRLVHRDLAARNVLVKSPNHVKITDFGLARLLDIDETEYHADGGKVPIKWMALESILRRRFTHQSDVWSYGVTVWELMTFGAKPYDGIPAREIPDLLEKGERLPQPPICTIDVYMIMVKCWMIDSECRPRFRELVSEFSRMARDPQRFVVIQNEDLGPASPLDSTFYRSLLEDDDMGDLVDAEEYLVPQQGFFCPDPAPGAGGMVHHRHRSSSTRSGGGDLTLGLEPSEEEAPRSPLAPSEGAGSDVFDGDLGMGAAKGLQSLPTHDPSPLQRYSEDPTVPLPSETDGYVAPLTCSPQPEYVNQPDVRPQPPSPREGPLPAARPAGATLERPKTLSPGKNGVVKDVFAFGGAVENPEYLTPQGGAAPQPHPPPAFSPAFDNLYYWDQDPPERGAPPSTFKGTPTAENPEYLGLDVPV

[3] = reduced viability of SK-BR-3 breast cancer cells – cell-based, 24 h, human, pilot screen (AID 572;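 active means viability at or below 10% of carrier control in both of two separate runs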;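 further: compound exposure lasted between 18 and 24 h rather than exactly 24 h; 100% = carrier-treated control wells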); settings: SK-BR-3 viability, CellTiter-Glo luminescence, at 10 µM, stronger effect = lower value
[4] = HUVEC growth inhibition – cell-based, human, primary screen (AID 575;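 active means viability at or below 30% in both replicate assays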;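 further: 100% = median of untreated cell wells with 0.1% DMSO on each plate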); settings: HUVEC proliferation, CellTiter-Glo luminescence, 72 h; at 10 µM; stronger effect = lower value
Summary of the method: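 system = HUVEC primary cells | amount = 1250 cells/well | buffer or medium = supplemented EBM, 2% fetal bovine serum | dosing = single-point 10 µM, DMSO 0.1% final | times = 72 h compound incubation | detection = CTG luminescence | read-out = % viability relative to median vehicle-well signal on each plate | control set = vehicle and MePR control wells | format = collagen-coated 384-well format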

[5] = H69AR cell proliferation blockers – human, duplicate replicates, primary screen (AID 580;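 active means viability at or under a set limit in both replicates, limit being median viability minus 3 SD, cut at about 48% in these data, passing the limit was not always enough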;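 further: 100% = mean luminescence of untreated wells and 0% = no signal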); settings: H69AR lung tumor cells viability, ATP luminescence, 72 h; at 10 µM; stronger effect = lower value
[6] = MRP1 drug-resistance reversers in H69AR cells – cell-based, doxorubicin co-treatment, pilot screen (AID 601;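 active means viability loss from added drug above about 55%, and viability with drug at most 40%, in both replicates, limit read from the data, passing the limit was not always enough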); settings: CellTiter-Glo, 72 h, at 10 µM; for differential viability (reversal): stronger effect = higher value
[7] = yeast transport mutant growth inhibition pilot in 384-well plates, post-Golgi transport modulator project (AID 636; in the data active means inhibition above about 31%); settings: absorbance 615 nm, about 18 h, stronger effect = higher value
[8] = growth suppression of yeast trafficking mutant, preliminary HTS, modulators of trafficking downstream of Golgi apparatus project, 1536-format plate, OD 615 nm (AID 637); settings: yeast transport mutant growth, absorbance 615 nm, 18 h; stronger effect = higher value
[9] = H69AR cells + 2 uM doxorubicin, measured here: viability with 2 uM doxorubicin, stronger effect = lower value
[10] = H69AR cells, compound alone cytotoxicity

COc1ccc(C2=NO[C@@H]3C(=O)N(c4cccc(C)c4C)C(=O)[C@H]23)cc1OC
viability [1]: 104% | Her2 level [2]: 106% (inactive) | viability [3]: 104% (inactive) | viability [4]: 97.7% (inactive) | viability [5]: 91.5% (inactive) | differential viability (reversal) ([6]; H69AR cells + 2 uM doxorubicin): -7.95% (inactive) | viability [6, 9]: 99.5% | viability [6, 10]: 91.5% | inhibition [7]: 4.29% (inactive) | inhibition [8]: -3.49% (inactive)

O=C(Nc1ccc(N2CCOCC2)c(F)c1)c1ccncc1
viability [1]: 97% | Her2 level [2]: 99% (inactive) | viability [3]: 97% (inactive) | viability [4]: 114% (inactive) | viability [5]: 96.6% (inactive) | differential viability (reversal) ([6]; H69AR cells + 2 uM doxorubicin): 12.5% (inactive) | viability [6, 9]: 84.2% | viability [6, 10]: 96.6% | inhibition [7]: -4.27% (inactive) | inhibition [8]: 1.64% (inactive)

COc1ccc(NC(=O)CN2CCCCC2)cc1
viability [1]: 108% | Her2 level [2]: 108% (inactive) | viability [3]: 108% (inactive) | viability [4]: 90.2% (inactive) | viability [5]: 88.2% (inactive) | differential viability (reversal) ([6]; H69AR cells + 2 uM doxorubicin): 5.94% (inactive) | viability [6, 9]: 82.3% | viability [6, 10]: 88.2% | inhibition [7]: -5.58% (inactive) | inhibition [8]: -10% (inactive)

COc1cc(-c2noc(-c3cccc(Cl)c3)n2)cc(OC)c1OC
viability [1]: 92.5% | Her2 level [2]: 86% (inactive) | viability [3]: 92.5% (inactive) | viability [4]: 68% (inactive) | viability [5]: 80.5% (inactive) | differential viability (reversal) ([6]; H69AR cells + 2 uM doxorubicin): -10.1% (inactive) | viability [6, 9]: 90.6% | viability [6, 10]: 80.5% | inhibition [7]: -5.73% (inactive) | inhibition [8]: 0.97% (inactive)

O=C(CCC(=O)c1cccs1)NCc1ccccc1
viability [1]: 102% | Her2 level [2]: 114% (inactive) | viability [3]: 102% (inactive) | viability [4]: 98.2% (inactive) | viability [5]: 97.8% (inactive) | differential viability (reversal) ([6]; H69AR cells + 2 uM doxorubicin): -0.02% (inactive) | viability [6, 9]: 97.8% | viability [6, 10]: 97.8% | inhibition [7]: -3.64% (inactive) | inhibition [8]: -2.22% (inactive)

CC(C)OCCCNC(=O)c1cc2c(s1)CS(=O)(=O)C2
viability [1]: 99% | Her2 level [2]: 104% (inactive) | viability [3]: 99% (inactive) | viability [4]: 90.3% (inactive) | viability [5]: 94.6% (inactive) | differential viability (reversal) ([6]; H69AR cells + 2 uM doxorubicin): -1.46% (inactive) | viability [6, 9]: 96.1% | viability [6, 10]: 94.6% | inhibition [7]: 1.03% (inactive) | inhibition [8]: -8.5% (inactive)

CCOc1ccc(C(C)=O)cc1COc1ccc(-n2cnnn2)cc1
viability [1]: 99% | Her2 level [2]: 108% (inactive) | viability [3]: 99% (inactive) | viability [4]: 111% (inactive) | viability [5]: 77.2% (inactive) | differential viability (reversal) ([6]; H69AR cells + 2 uM doxorubicin): -2.58% (inactive) | viability [6, 9]: 79.8% | viability [6, 10]: 77.2% | inhibition [7]: -4% (inactive) | inhibition [8]: -8.52% (inactive)

CC(C)[C@H](NC(=O)NC1CCCC1)C(=O)O
viability [1]: 103% | Her2 level [2]: 97.5% (inactive) | viability [3]: 103% (inactive) | viability [4]: 87.9% (inactive) | viability [5]: 104% (inactive) | differential viability (reversal) ([6]; H69AR cells + 2 uM doxorubicin): 15.2% (inactive) | viability [6, 9]: 89% | viability [6, 10]: 104% | inhibition [7]: -0.52% (inactive) | inhibition [8]: -9.34% (inactive)

CCOC(=O)CSc1nc(C)c(C(=O)OCC)s1
viability [1]: 89% | Her2 level [2]: 93.5% (inactive) | viability [3]: 89% (inactive) | viability [4]: 105% (inactive) | viability [5]: 101% (inactive) | differential viability (reversal) ([6]; H69AR cells + 2 uM doxorubicin): 3.4% (inactive) | viability [6, 9]: 97.8% | viability [6, 10]: 101% | inhibition [7]: 0.92% (inactive) | inhibition [8]: -4.68% (inactive)

Cc1c(C(=O)O)oc2ccc(S(=O)(=O)NCc3ccccc3)cc12
viability [1]: 105% | Her2 level [2]: 113% (inactive) | viability [3]: 105% (inactive) | viability [4]: 113% (inactive) | viability [5]: 106% (inactive) | differential viability (reversal) ([6]; H69AR cells + 2 uM doxorubicin): 0.815% (inactive) | viability [6, 9]: 105% | viability [6, 10]: 106% | inhibition [7]: -3.42% (inactive) | inhibition [8]: -6.51% (inactive)

CCOC(=O)CSc1cn2c(n1)CCC2
viability [1]: 99.5% | Her2 level [2]: 103% (inactive) | viability [3]: 99.5% (inactive) | viability [4]: 92% (inactive) | viability [5]: 92.4% (inactive) | differential viability (reversal) ([6]; H69AR cells + 2 uM doxorubicin): -2.28% (inactive) | viability [6, 9]: 94.7% | viability [6, 10]: 92.4% | inhibition [7]: -0.79% (inactive) | inhibition [8]: -8.87% (inactive)

COc1ccc(OC)c(NC(=O)CS(=O)(=O)Cc2nc(-c3ccccc3C)oc2C)c1
viability [1]: 97.5% | Her2 level [2]: 97.5% (inactive) | viability [3]: 97.5% (inactive) | viability [4]: 66.1% (inactive) | viability [5]: 94.4% (inactive) | differential viability (reversal) ([6]; H69AR cells + 2 uM doxorubicin): -2.23% (inactive) | viability [6, 9]: 96.6% | viability [6, 10]: 94.4% | inhibition [7]: -2.8% (inactive) | inhibition [8]: 6.83% (inactive)

CCCOc1ccc(C2c3c(oc4ccccc4c3=O)C(=O)N2CCCN2CCOCC2)cc1 (stereo not given)
viability [1]: 84.5% | Her2 level [2]: 77.5% (inactive) | viability [3]: 84.5% (inactive) | viability [4]: 90.3% (inactive) | viability [5]: 71.6% (inactive) | differential viability (reversal) ([6]; H69AR cells + 2 uM doxorubicin): 0.68% (inactive) | viability [6, 9]: 71% | viability [6, 10]: 71.6% | inhibition [7]: -3.73% (inactive) | inhibition [8]: -4.26% (inactive)

CC(C)CN(C(=O)COC(=O)Cc1n[nH]c(=O)c2ccccc12)C1CCS(=O)(=O)C1 (stereo not given)
viability [1]: 97.5% | Her2 level [2]: 98.5% (inactive) | viability [3]: 97.5% (inactive) | viability [4]: 93.6% (inactive) | viability [5]: 90.1% (inactive) | differential viability (reversal) ([6]; H69AR cells + 2 uM doxorubicin): 4.47% (inactive) | viability [6, 9]: 85.7% | viability [6, 10]: 90.1% | inhibition [7]: -3.12% (inactive) | inhibition [8]: -1.75% (inactive)

CCOC(=O)C1=C(O)C(=O)N(c2ccc(S(N)(=O)=O)cc2)C1c1ccccc1 (stereo not given)
viability [1]: 97.5% | Her2 level [2]: 110% (inactive) | viability [3]: 97.5% (inactive) | viability [4]: 96.7% (inactive) | viability [5]: 96.7% (inactive) | differential viability (reversal) ([6]; H69AR cells + 2 uM doxorubicin): 1.46% (inactive) | viability [6, 9]: 95.2% | viability [6, 10]: 96.7% | inhibition [7]: -6.53% (inactive) | inhibition [8]: -6.23% (inactive)

COc1cc(NC(=O)C(C)Oc2ccccc2)c(C(=O)O)cc1OC (stereo not given)
viability [1]: 116% | Her2 level [2]: 90% (inactive) | viability [3]: 116% (inactive) | viability [4]: 96.4% (inactive) | viability [5]: 92.8% (inactive) | differential viability (reversal) ([6]; H69AR cells + 2 uM doxorubicin): 11.7% (inactive) | viability [6, 9]: 81.1% | viability [6, 10]: 92.8% | inhibition [7]: -7.07% (inactive) | inhibition [8]: 2.13% (inactive)
